Screening data deposited in PubChem by Sanford-Burnham Center for Chemical Genomics.
Compounds with a hit are over-represented: about 2.3% of the library has one in this group of screens.
Rpn11 inh = Rpn11 (PSMD14) deubiquitinase inhibitors, primary screen, biochemical, fluorescence polarization, uHTS; 26S proteasome non-ATPase regulatory subunit 14 (Homo sapiens), O00487; human 26S proteasome, Ub4-pepOG fluorescence polarization; 20S core pre-blocked with epoxomicin; inhibition, % at 20 µM; actives 0.59% (n = 360,000); AID 588493, 2011;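 active means inhibition at 20 µM, scaled to each plate's controls, above about 33%, limit read from the data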
STEP inh = STEP phosphatase inhibitors, primary screen, biochemical, fluorescence intensity, uHTS | Tyrosine-protein phosphatase non-receptor type 5 (Homo sapiens), P54829 | recombinant STEP, OMFP fluorogenic substrate | inhibition, % at 20 µM | actives 0.25% (n = 360,000) | AID 588621, 2011;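 active means inhibition at 20 µM, scaled per plate between control wells, above about 37%, limit read from the data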
Target sequence (P54829 whole entry, looked up): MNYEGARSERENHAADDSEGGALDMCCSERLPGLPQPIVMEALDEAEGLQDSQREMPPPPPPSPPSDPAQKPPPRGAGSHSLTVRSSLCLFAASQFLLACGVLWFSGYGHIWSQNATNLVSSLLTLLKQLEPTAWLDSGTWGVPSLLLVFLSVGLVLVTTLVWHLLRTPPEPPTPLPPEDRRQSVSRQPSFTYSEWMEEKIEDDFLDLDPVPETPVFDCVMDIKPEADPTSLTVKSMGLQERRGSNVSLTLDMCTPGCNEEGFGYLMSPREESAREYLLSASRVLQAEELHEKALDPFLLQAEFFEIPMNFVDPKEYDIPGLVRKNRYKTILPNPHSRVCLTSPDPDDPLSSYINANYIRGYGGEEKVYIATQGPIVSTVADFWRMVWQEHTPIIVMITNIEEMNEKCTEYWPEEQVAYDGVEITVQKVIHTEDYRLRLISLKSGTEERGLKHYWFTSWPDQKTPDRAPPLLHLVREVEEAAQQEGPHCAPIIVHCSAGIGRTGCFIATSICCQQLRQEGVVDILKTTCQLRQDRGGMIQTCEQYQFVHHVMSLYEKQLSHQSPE
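material = STEP tyrosine phosphatase | reagent = fluorogenic phosphatase substrate OMFP at 25 µM final | doses = single compound dose of 20 µM, 1% DMSO final | schedule = 20 min reaction, room temperature, in the dark | measured by = fluorescence, 480/540 nm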
LMPTP block = LMPTP phosphatase inhibitors, primary screen, biochemical, fluorescence intensity, uHTS; Low molecular weight phosphotyrosine protein phosphatase (Homo sapiens), P24666; recombinant LMPTP-A, OMFP fluorogenic substrate; inhibition, % at 20 µM; actives 0.22% (n = 360,000); AID 651560, 2012;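 active means compounds that cut the enzyme signal by at least half of the control window in the single-dose screen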
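Test system: LMPTP-A phosphatase enzyme; input: 0.625 nM LMPTP-A final; reagent: OMFP substrate, 400 µM final; compound dosing: 20 µM single dose, 3% DMSO; incubation: 50 min dark incubation at room temperature; measured by: endpoint fluorescence intensity from OMFP dephosphorylation; measure: % inhibition relative to no-enzyme and uninhibited control wells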
DNMT1 inh = human DNMT1 methyltransferase inhibitors, primary screen, biochemical, molecular beacon, fluorescence, HinP1I cleavage, uHTS; DNA (cytosine-5)-methyltransferase 1 (Homo sapiens), P26358; inhibition (reported as % activation of signal), % at 10 µM; actives 0.83% (n = 360,000); in the data active means inhibition above about 50%
Scp-1 inhibitor = Scp-1 phosphatase inhibitors, primary screen, biochemical, colorimetric, uHTS; Carboxy-terminal domain RNA polymerase II polypeptide A small phosphatase 1 (Homo …; Recombinant Scp1, phosphopeptide, malachite green phosphate absorbance; inhibition, % at 20 µM; actives 0.88% (n = 340,000);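 active means inhibition above about 50% at 20 µM, limit read from the data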
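assay system = SCP-1 phosphatase catalytic domain, residues 76-261 | buffer or medium = 50 mM Tris acetate pH 5.5, 0.005% Tween-20, 10 mM MgCl2 | incubation = enzyme reaction 45 min at room temperature, colour 5 min, stabilisation 30 min | signal = Phosphate-binding colour reagent, absorbance read at 630 nm | measure = % inhibition at 20 µM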
SUMO1-SIM PPI = modulators of SUMO1 protein-protein interactions, primary screen, biochemical, uHTS; inhibition, % at 20 µM; SUMO1 binding to a labelled peptide, TR-FRET, 1 h; actives 0.33% (n = 360,000); in the data active means inhibition above about 37%
Target sequence (P63165 whole entry, looked up): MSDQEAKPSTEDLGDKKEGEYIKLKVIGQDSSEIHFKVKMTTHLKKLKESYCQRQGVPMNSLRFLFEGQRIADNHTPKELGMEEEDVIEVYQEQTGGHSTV
Of the large screens only hits and unclear results are named; the others gave an inactive call.

O=C1CSC(c2cn(-c3ccccc3)nc2-c2cc3ccccc3oc2=O)N1Cc1ccccc1 (configuration not stated)	SUMO1-SIM PPI 55
Cc1nc(NC(=O)COC(=O)/C=C/c2ccco2)c(Cl)cc1Cl	none
CCCCN(C)CCCNC(=O)c1cc(=O)[nH]c2ccc(S(=O)(=O)N3CCCCC3C)cc12 (configuration not stated)	none
Cc1ccc(-n2ncc3c(=O)[nH]c(SCC(=O)N4CCC(C)CC4)nc32)cc1C	SUMO1-SIM PPI 40.7
CCOc1ccc(NC(=O)CN(C)C(=O)C2CCN(C(=O)Nc3ccccc3)CC2)cc1OCC	none
O=C(NCc1cccnc1)C1C2C=CC(C2)C1C(=O)Nc1cccc(C(F)(F)F)c1 (configuration not stated)	SUMO1-SIM PPI 40 (no result: Scp-1 inhibitor)
O=C(O)[C@@H]1[C@H]2C[C@H]3c4[nH]c5ccccc5c4CCN3C[C@@H]2CC[C@@H]1O	LMPTP block 59.5
N#Cc1c(N)c(C#N)c(-c2ccc3c(c2)OCO3)c2c1CCCC2	SUMO1-SIM PPI 43.6
Oc1ccc(N=Cc2ccc(OCc3ccccc3)cc2)cc1	SUMO1-SIM PPI 63
OC1CCN(Cc2nc(Cc3ccccc3Cl)no2)CC1	SUMO1-SIM PPI 44.5
COC(=O)C1C2CC(=O)C(C2)C1C(=O)OC (configuration not stated)	none
CCCn1cnnc1CNC(=O)C1CCC(=O)N(CCc2cccc(F)c2)C1 (configuration not stated)	none
Cc1cccc2cc(/C=C3\N=C(c4ccccc4)OC3=O)c(N3CCOCC3)nc12	Rpn11 inh 40
CCN1CCN(c2ccc(Nc3ccnc4ccccc34)cc2)CC1	LMPTP block 66.8
Nc1c(C(=O)NCc2ccco2)c2nc3ccccc3nc2n1CCc1ccc(F)cc1	Rpn11 inh 43.3
CCn1cc(C(=O)O)c(=O)c2cc(F)c(N3CCN(C(=S)NC(=O)c4ccccc4Br)CC3)cc21	LMPTP block 67.6
Cc1ccc(-c2nnn(CC(=O)N(Cc3cccs3)C(C(=O)NC3CCCC3)c3ccncc3)n2)cc1 (configuration not stated)	SUMO1-SIM PPI 44.6
O=C1CSC(=S)N1/N=C/c1ccc(O)c(O)c1O	LMPTP block 65, Scp-1 inhibitor 53 (not shown: Rpn11 inh)
Cn1cnnc1SCC(=O)Nc1ncc([N+](=O)[O-])s1	DNMT1 inh 83.7, Scp-1 inhibitor 74.7
O=C1NN=C(c2ccc(Cl)cc2)CC1c1c[nH]c2ccccc12 (configuration not stated)	none
C=CCNc1oc(-c2cccc(F)c2)nc1C#N	none
Cn1c(SCC(=O)NC2CCCCC2)nnc1-c1cccc(N)c1	SUMO1-SIM PPI 41
CCCCCCCC/C=C\CCCCCCCC(=O)O	DNMT1 inh 59
O=C1NC2c3c(I)sc(I)c3C(=O)C2O1 (configuration not stated)	none
Cc1ccc(C(=O)Nc2ccc3c(c2)CCC3)o1	none
O=C(CSC(=S)N1CCCCC1)Nc1nc(-c2ccccc2)c(-c2ccccc2)o1	SUMO1-SIM PPI 50.5
Cc1ccc(NC2Sc3ccccc3NC2=O)cc1Cl (configuration not stated)	none
COc1ccccc1C=NN1C(=O)CSC1=S	none
O=C(O)c1cccc(N2C(=O)/C(=C/c3ccc(SCc4ccc(Cl)cc4)o3)SC2=S)c1	DNMT1 inh 83.9, Scp-1 inhibitor 69.7, SUMO1-SIM PPI 69.9 (not shown: Rpn11 inh)
CCn1c(C)nc2cc(C(=O)N3N=C(CCOC)CC3(O)C(F)(F)F)ccc21 (configuration not stated)	none
Clc1cccc(Cc2c(-c3cccc(Br)c3)nc3ccc(Br)cn23)c1	none (no result: Scp-1 inhibitor)
CC(=O)c1ccc(CC2SC(N)=NC2=O)cc1 (configuration not stated)	none
Cc1ccc(-n2nc3c(N4CCC(C(=O)NCCc5ccco5)CC4)nnc(C)c3c2C)cc1	none
NC(=O)c1ccccc1NC(=O)COC(=O)CSCc1cccc(Cl)c1	none
Cc1ccc(-n2nc3c(N4CCC(C(=O)NCc5ccc(C)o5)CC4)nnc(C)c3c2C)cc1	LMPTP block 65
C[n+]1c(-c2ccccc2)cc2c(=Cc3ccccc3)c3ccccc3n21	DNMT1 inh 50.4
CC1(c2ccc([N+](=O)[O-])cc2)NC(=O)N(CC(=O)Nc2cccnc2Cl)C1=O (configuration not stated)	none
C[C@H](CO)N1C[C@H](C)[C@H](CN(C)C(=O)Nc2cccc(Oc3ccccn3)c2)OCc2cnnn2CCCC1=O	none (no result: Scp-1 inhibitor)
O=C(O)/C=C\c1cccc(-n2nnnc2SCc2ccccc2F)c1	none
COCCc1nc2ccc(C(=O)N(C)Cc3cccc(-n4nc(C)cc4C)c3)cc2o1	none
O=C(CN(C(=O)c1csnn1)c1cccc(C(F)(F)F)c1)NC1CCCC1	none
CCc1nc(N)nc(N)c1-c1ccc(Cl)cc1	LMPTP block 55.8
CC(C)CNC(=S)N1CCN(C(c2ccccc2)c2ccccc2)CC1	none
Cc1cc(/C=N/NC(=O)c2ccncc2)c(C)n1-c1ccccc1	none
CC(C)CCN1CCNC(=O)C1CC(=O)N(C)CCCN1CCOCC1 (configuration not stated)	none
N#C/C(=C(/O)c1ccc(Cl)c([N+](=O)[O-])c1)c1nc2ccccc2[nH]1	none
COc1cccc(C2(C)NC(=O)N(CC(=O)Nc3ccc(N4CCOCC4)cc3)C2=O)c1 (configuration not stated)	none
O=C(Nc1cccc2ccccc12)NC(Cc1ccccc1)C(=O)O (configuration not stated)	none
CC1=NOC(=O)/C1=C\c1ccc(-c2cccc(Cl)c2)o1	DNMT1 inh 57.2, SUMO1-SIM PPI 40.0
Cc1nn(-c2ccccc2)c(Cl)c1/C=C1\SC(=S)N(CCCCCC(=O)O)C1=O	none
CCCCOc1ccc(S(=O)(=O)NC(=O)NCc2ccc(OCCC)cc2)cc1	none
CCOc1ccc(NC2=CC(=O)C(=O)c3ccccc32)cc1	Scp-1 inhibitor 56.7
C=C(C)CNC(=S)N1CCN(C(c2ccccc2)c2ccccc2)CC1	SUMO1-SIM PPI 44.0
CCOc1cc(/C=C(/C#N)C(=O)Nc2ccc(OC)cc2)ccc1OCc1ccc(C(=O)O)cc1	LMPTP block 80.3
